Results published in ChEMBL document CHEMBL5143667, “Identification of Aloe-derived natural products as prospective lead scaffolds for SARS-CoV-2 main protease (Mpro) inhibitors” (Bioorg Med Chem Lett, 2022).
Square brackets hold non-standard residues; d marks the D form. Peptide text beside a SMILES is read from it. * marks the point of attachment. Nle = CCCC[C@H](N)C(=O)O; Cbz = O=C(OCc1ccccc1)*

biological target: Replicase polyprotein 1ab (Severe acute respiratory syndrome coronavirus 2) (UniProt P0DTD1); assay: Inhibition of SARS-CoV-2 main protease expressed in Escherichia coli using DABCYL-KTSAVLQ1SGFRKM-E(EDANS)-NH2 peptide as substrate at 100 uM incubated for 30 mins by FRET based assay relative to control
Method in brief: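 Started by adding substrate–inhibitor mix to enzyme. Ex 360/Em 460 nm every 2.5 min for 1 h. Initial velocity from first 20 min, substrate background subtracted, % inhibition vs DMSO control. Triplicate, mean ± SD.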

**Q.** How did the inhibition turn out when `CC(=O)O/N=C1\C(=O)N(Cc2cc(Cl)ccc2Cl)c2ccc(Cl)cc21` was run?
**A.** 61.4%

**Q.** For `O=C1CC(=O)c2c(Cl)c(Cl)c(Cl)c(Cl)c21`, which inhibition is on record?
**A.** 94.2%

**Q.** Which inhibition does the source give for `COc1cc(C)c2c(=O)cc(C[C@@H](C)O)oc2c1[C@@H]1O[C@H](CO)[C@@H](O)[C@H](O)[C@H]1OC(=O)/C=C/c1ccc(O)cc1` here?
**A.** 72.6%

**Q.** `CC(C)(C)C1NC(=O)O[C@@H]2CCC[C@H]2OC/C=C/C(F)(F)c2nc3ccccc3nc2O[C@@H]2C[C@@H](C(=O)N[C@]3(C(=O)NS(=O)(=O)C4(C)CC4)C[C@H]3C(F)F)N(C2)C1=O` (stereo partly specified) was tested. Which inhibition did it give?
**A.** 51.7%

**Q.** Which inhibition does the source give for `COc1cc(C)c2c(=O)cc(CC(C)=O)oc2c1[C@@H]1O[C@H](CO)[C@@H](O)[C@H](O)[C@H]1OC(=O)/C=C/c1ccc(O)cc1` here?
**A.** 60.5%

**Q.** Which inhibition does the source give for `CC(C)C[C@H](NC(=O)[C@H](Cc1ccccc1)C[C@@H](O)[C@H](Cc1ccccc1)NC(=O)OC(C)(C)C)C(=O)N[C@@H](Cc1ccccc1)C(N)=O` here?
**A.** 65%

**Q.** Which inhibition does the source give for `C=C[C@H]1C[C@]1(NC(=O)[C@@H]1C[C@@H](Oc2ncc(OC)c3ccc(Cl)cc23)CN1C(=O)[C@@H](NC(=O)OC(C)(C)C)C(C)(C)C)C(=O)NS(=O)(=O)C1CC1` here?
**A.** 49.4%

**Q.** How did the inhibition turn out when `Cc1cc(C(=O)CN2CCCC2)c(C)n1-c1ccc(F)cc1` was run?
**A.** 54.8%

**Q.** With `CC(NC(=O)[C@H](Cc1ccccc1)NC(=O)OCc1ccccc1)C(=O)CF` (stereo partly specified) as the compound, how does the inhibition read?
**A.** 90.1%

**Q.** `CC(C)(C)NC(=O)N[C@H](C(=O)N1C[C@H]2[C@@H]([C@H]1C(=O)NC(CC1CCC1)C(=O)C(N)=O)C2(C)C)C(C)(C)C` (stereo partly specified) was tested. Which inhibition did it give?
**A.** 97.4%

**Q.** `CC1=C(O)C(=O)C=C2C1=CC=C1[C@@]2(C)CC[C@@]2(C)[C@@H]3C[C@](C)(C(=O)O)CC[C@]3(C)CC[C@]12C` was tested. Which inhibition did it give?
**A.** 57.7%

**Q.** For `CC(C)C[C@@H](C=O)NC(=O)[C@H](CC(C)C)NC(=O)[C@H](CC(C)C)NC(=O)OCc1ccccc1` (Cbz-Leu-Leu-Leu-aldehyde), which inhibition is on record?
**A.** 99%

**Q.** `CC(NC(=O)Cc1cc(F)cc(F)c1)C(=O)NC1C(=O)N(C)c2ccccc2-c2ccccc21` (stereo unspecified) was tested. Which inhibition did it give?
**A.** 53.8%

**Q.** Which inhibition does the source give for `CC(=O)Cc1cc(=O)c2c(C)cc(O)c([C@@H]3O[C@H](CO)[C@@H](O)[C@H](O)[C@H]3O)c2o1` here?
**A.** 80.1%

**Q.** For `CCCC[C@@H](C=O)NC(=O)[C@H](CC(C)C)NC(=O)OCc1ccccc1`, which inhibition is on record?
**A.** 97.2%

**Q.** `CC(=O)N[C@@H](CC(C)C)C(=O)N[C@@H](CC(C)C)C(=O)N[C@H](C=O)CCCNC(=N)N` was tested. Which inhibition did it give?
**A.** 59%

**Q.** For `CCC[C@H](NC(=O)[C@@H]1[C@H]2CCC[C@H]2CN1C(=O)[C@@H](NC(=O)[C@@H](NC(=O)c1cnccn1)C1CCCCC1)C(C)(C)C)C(=O)C(=O)NC1CC1`, which inhibition is on record?
**A.** 88.8%

**Q.** `Cn1cc(/C=C/C(=O)c2cccc(F)c2)cc1/C=C/C(=O)NO` was tested. Which inhibition did it give?
**A.** 51.4%

**Q.** For `CSCC[C@@H](C=O)NC(=O)[C@H](CC(C)C)NC(=O)[C@H](CC(C)C)NC(C)=O` (Ac-Leu-Leu-Met-aldehyde), which inhibition is on record?
**A.** 99.8%

**Q.** For `Nc1ccccc1NC(=O)c1ccc(CNc2nccc(-c3cccnc3)n2)cc1`, which inhibition is on record?
**A.** 66.7%

**Q.** Which inhibition does the source give for `CCCC(NC(=O)C(CC(C)C)NC(=O)OCc1ccccc1)C(=O)C(=O)NCc1ccccn1` (stereo unspecified) here?
**A.** 98.3%

**Q.** Which inhibition does the source give for `CCOC(=O)C[C@H](NC(=O)[C@@H](NC(=O)[C@H](CCC(=O)OC)NC(=O)[C@H](CC(=O)OCC)NC(=O)OCc1ccccc1)C(C)C)C(=O)CF` here?
**A.** 100%

**Q.** How did the inhibition turn out when `Cc1coc2c1C(=O)C(=O)c1c-2ccc2c1CCCC2(C)C` was run?
**A.** 53.9%

**Q.** For `CCCC[C@@H](C=O)NC(=O)[C@H](CC(C)C)NC(=O)[C@H](CC(C)C)NC(C)=O` (Ac-Leu-Leu-[Nle]-aldehyde), which inhibition is on record?
**A.** 95.2%

**Q.** For `Cc1c(O)cccc1C(=O)N[C@@H](CSc1ccccc1)[C@H](O)CN1C[C@H]2CCCC[C@H]2C[C@H]1C(=O)NC(C)(C)C`, which inhibition is on record?
**A.** 56.1%

**Q.** Which inhibition does the source give for `O=C(O)/C(S)=C/c1c[nH]c2ccc(F)cc12` here?
**A.** 71.5%

**Q.** `CCCCCCCCCCCCCCCc1cccc(O)c1C(=O)O` [ANACARDIC ACID] was tested. Which inhibition did it give?
**A.** 96.1%

biological target: Replicase polyprotein 1ab (Severe acute respiratory syndrome coronavirus 2, UniProt P0DTD1); assay: Inhibition of SARS-CoV-2 main protease expressed in Escherichia coli using DABCYL-KTSAVLQ1SGFRKM-E(EDANS)-NH2 peptide as substrate incubated for 30 mins by FRET based assay
Method in brief: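 Same FRET set-up with varied inhibitor concentrations: 50 nM Mpro, 10 μM substrate, Tris-HCl/NaCl/EDTA/DTT buffer, pH 7.3, room temperature, read every 2.5 min for 1 h. Initial slopes from first 20 min, % inhibition vs DMSO. IC50 by nonlinear regression, three-parameter dose–response inhibition model. Triplicates, mean ± SD.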

**Q.** Which IC50 does the source give for `O=C1CC(=O)c2c(Cl)c(Cl)c(Cl)c(Cl)c21` here?
**A.** 138 µM

**Q.** How did the IC50 turn out when `COc1cc(C)c2c(=O)cc(C[C@@H](C)O)oc2c1[C@@H]1O[C@H](CO)[C@@H](O)[C@H](O)[C@H]1OC(=O)/C=C/c1ccc(O)cc1` was run?
**A.** 125 µM

**Q.** Which IC50 does the source give for `CC(=O)Cc1cc(=O)c2c(C)cc(O)c([C@@H]3O[C@H](CO)[C@@H](O)[C@H](O)[C@H]3O)c2o1` here?
**A.** 38.9 µM

**Q.** Which IC50 does the source give for `CCCCCCCCCCCCCCCc1cccc(O)c1C(=O)O` [ANACARDIC ACID] here?
**A.** 6.8 µM
